From PubChem
Compounds with a hit are over-represented: about 2.6% of the library has one in this group of screens.
Rin1 Abl inh = human Rin1-Abl interaction inhibition; P00519+Q13671; 0.4% of 360,000 active; inhibition, % at 7.35 µM; AID 588664; TR-FRET Rin1/Abl binding, biochemical; in the data active = inhibition above about 5%, passing the limit was not always enough
SKN-1 block = blocks SKN-1 activity in C. elegans; inhibition, % at 21.8 µM; 0.49% of 360,000 active; C. elegans VP596 Pgst-4::GFP/RFP ratio, acrylamide-induced, 24 h;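 active = interference check ratio from 0.5 to 1.5 plus GFP to RFP signal ratio inhibition reaching or exceeding a fixed threshold, cut at about 30% in these data, passing the limit was not always enough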
T cell modulator = T cell immune modulators affecting CD8 T cell-vesicle binding. 2C CD8+ T cell-vesicle binding, flow cytometry; hits give low values. response (vesicle binding), % at 7 µM. 0.068% of 330,000 active. AID 2052;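 active = response, share of CD8 T cells binding vesicles, and their 90th percentile fluorescence all below set limits, cut at about 80% in these data, passing the limit was not always enough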;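 note: values below 100% mean blocked vesicle binding to the CD8+ T cells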
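Material: murine 2C transgenic CD8+ T lymphocytes / Also added: QL9-peptide-loaded Drosophila micro-vesicles bearing Ld, ICAM-1 and B7-1 / Schedule: binding step 1.5 h, 37 °C, antibody labelling 20 min, ice / Signal: flow cytometry, PE anti-B7-1 (FL2) versus Alexa647 anti-CD8 (FL8), PFA-fixed / Evaluation: percent CD8+ FL2 mean versus row control / Benchmarks: naked versus QL9-loaded vesicles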
Myeloid diff 2 = compounds promoting myeloid differentiation; 1% of 360,000 active; ER-HoxA9 myeloid progenitors, lysozyme-GFP differentiation, flow cytometry; calls only at 10 µM; AID 624256;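 active = normalized GFP-positive differentiation at or above the plate's own cutoff, the solvent-only control mean plus 3 SD; inconclusive = no clear call, values can overlap the other calls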;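 note: cells exposed to compound for four days before flow analysis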
Rce1 inhib = blocks yeast Ras-converting enzyme | Q03530 | yeast membranes, quenched prenylated peptide cleavage fluorescence | calls only | 0.27% of 290,000 active | AID 2563;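 active = fall in fluorescence gain of 50% or more versus controls, with final raw signal at or below 3038400; inconclusive = same 50% fall but final raw signal above 3038400; inactive = fall in fluorescence gain under 50%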;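 note: plate controls were neutral control wells for no effect and wells lacking membranes for full effect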
GRK2 inh = human GRK2 inhibition via aptamer displacement; P25098; bead flow cytometry, FAM-aptamer displacement from GRK2; inhibition of aptamer binding, % at 10 µM; 0.59% of 330,000 active; AID 488847;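 active = inhibition of aptamer binding above 40%, roughly 3 SD of noise, on plates passing a quality check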;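 note: median bead fluorescence of bound FAM aptamer so fluorescent compounds give negative values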
Rin1-Abl confirm = confirmation of inhibitors of human Rin1-Abl interaction; shares compounds with Rin1 Abl inh; inhibition, % at 7.35 µM; 49% of 1,300 active; TR-FRET Rin1-Abl binding, purified proteins
GFP quencher = counter-screen for Rin1-Abl inhibitors: GFP fluorescence quenchers; shares compounds with Rin1 Abl inh; inhibitors/quenchers counterscreen; inhibition, % at 6.75 µM; 8.5% of 1,300 active; AID 602125;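 note: ABL1-eGFP fusion protein alone without its partner RIN1-SBP; 0% = protein with vehicle and 100% = wells lacking protein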
GFP quench DR = quenches GFP in dose response, Rin1-Abl counter-screen | AID 602182 | shares compounds with Rin1 Abl inh | 230 tested, under 10 active | IC50, µM | GFP fluorescence interference/quenching counterscreen; call rule not given here;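 note: ABL1-eGFP fusion protein alone without its RIN1 binding partner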
Myeloid diff = myeloid differentiation induction; AID 651706; calls only; shares compounds with Myeloid diff 2; 2% of 2,300 active; ER-HoxA9 myeloid progenitors, GFP/Mac1 double-positive flow;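 active = share of green or green-and-red cells above 9 and 9% in run 1 or 4 and 3% in run 2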
GFP autofluor = flagged as fluorescent in myeloid differentiation counter-screen. shares compounds with Myeloid diff 2. ER-HoxA9 myeloid progenitors, no estrogen, GFP autofluorescence flow cytometry; vehicle wells 0%, positive control 100%. fluorescence response, % (no concentration beside the values). 7.4% of 2,300 active. AID 651707;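 active = over 5% cells positive for green fluorescent reporter, or over 2% positive for both it and APC stain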;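 note: range taken on the double positive population between DMSO and positive control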
* hit, by the source's call; i = inactive; u = inconclusive; x = no result shown; + = active, no number. Cut-off read from the data, not from the text of the source, unless noted: active = inhibition above about 6.5%; inactive = the rest.

SMILES	Rin1 Abl inh	SKN-1 block	T cell modulator	Myeloid diff 2	Rce1 inhib	GRK2 inh	Rin1-Abl confirm	GFP quencher	others
N#C/C(=C/c1ccccc1)c1nn(CCO)c(N)c1C#N	-4.0	5.0	345.3	i	i	0.0	x	x
COC(=O)c1ccccc1COn1c(=O)c(C)[n+]([O-])c2ccccc21	-0.7	9.2	129.3	i	i	0.0	x	x
CN1CCN(C(c2ccccn2)c2cc(Cl)c3cccnc3c2O)CC1 (centres undefined)	25.7*	11.3	212.4	i	i	0.0	21.8*	4.0	GFP quench DR=>67.5
CCCCSc1nnc(-c2ccc(NC(=O)CCc3ccccc3)cc2)n1C	6.2*	-11.5	360.9	i	i	1.0	9.0*	0.9
C#CCOCCOCCOCCNc1nc(N2CCN(C(=O)CCCCCCCCCCNC(=O)Cn3cc(CCCCCN)nn3)CC2)nc(N2CCN(C(=O)CCCCCCCCCCNC(=O)[C@@H](CCSC)n3cc(CCO)nn3)CC2)n1	13.9*	5.7	465.3	i	x	0.0	13.5*	0.3
COc1cc(C(=O)Nc2ccc(O)cc2C(=O)O)ccc1OC(C)=O	71.2*	7.9	521.0	i	i	3.0	72.1*	0.3	GFP quench DR=>67.5
CCOc1c(Cl)cc(C(=O)Nc2ccccc2C(=O)O)cc1Cl	13.1*	18.5	537.1	i	i	3.0	19.0*	1.0	GFP quench DR=>67.5
O=C(Cc1ccc([N+](=O)[O-])cc1)Oc1ccccc1	3.1	-15.2	x	i	x	x	x	x
Cc1cc(C)c(S(=O)(=O)N2CCN(C(=O)c3cc(=O)[nH]c4ccccc34)CC2)c(C)c1	-1.7	-11.6	249.0	i	x	1.0	x	x
Cc1cnc(NC(=O)C(C)N2CCN(C)CC2)s1 (centres undefined)	6.7*	3.0	305.7	i	i	0.0	1.1	-1.1
Cn1c(/C=C/c2cccc([N+](=O)[O-])c2)c([N+](=O)[O-])c(=O)n(C)c1=O	-0.5	1.2	704.9	i	i	0.0	x	x
COc1ccc(C(c2oc(CO)cc(=O)c2O)c2oc(CO)cc(=O)c2O)cc1	16.5*	-0.6	372.6	x	i	0.0	10.6*	2.5
COc1ccc(COC(=O)c2ccc(C)c(S(=O)(=O)N3CCOCC3)c2)cc1F	-0.1	1.9	246.9	i	i	0.0	x	x
CC(C)n1cc(CN2CCC(C(=O)Nc3cccc(-c4cccc(Cl)c4)c3)CC2)cn1	11.5*	1.1	250.7	+	i	0.0	25.5*	-0.9	GFP quench DR=>67.6;Myeloid diff=i;GFP autofluor=0.0
CCOc1ccc(-n2c(SCc3ccc(C(=O)OC)o3)nc3c(c2=O)SCC3)cc1	2.1	2.2	381.2	i	x	0.0	x	x
CCOc1ccccc1N(C(=O)c1snc(C(N)=O)c1N)C(C(=O)NCC1CCCO1)c1ccc2ncccc2c1 (centres undefined)	21.3*	4.2	453.9	i	i	3.0	28.5*	-1.0	GFP quench DR=>67.5
CCOC(=O)c1c(C)oc2ccc(NS(=O)(=O)c3cccs3)cc12	1.7	18.4	490.5	x	i	1.0	x	x	Myeloid diff=i;GFP autofluor=0.2
Cc1c(F)cccc1NC(=O)CCCCCC1NC(=O)NC1C (centres undefined)	86.3*	-5.6	368.7	i	i	6.0	97.5*	-0.9	GFP quench DR=>67.5
CC(C)(C)c1nnc(NS(C)(=O)=O)s1	9.9*	-0.5	512.5	i	i	0.0	1.0	0.6
Cc1onc(-c2c(Cl)cccc2Cl)c1NC(=O)NC1CCSC1 (centres undefined)	-3.5	-13.0	280.5	i	i	0.0	x	x
CC1(Cc2ccc3c(c2)OCO3)C(=O)Nc2ccc(-c3cccc(C(F)(F)F)c3)cc21 (centres undefined)	7.7*	30.6	x	i	x	x	-2.5	-0.2
CN1C(=O)C(Cl)(Cl)C(=O)c2ccccc21	18.2*	1.7	x	i	i	x	11.0*	2.0
O=C1C=C(N2CCOCC2)c2cccc3cccc1c23	16.2*	22.7	x	i	x	x	-15.0	1.2
Cc1cc(C)c(NC(=O)CNC(=O)Cc2sc(C)nc2-c2ccc(F)cc2)c(C)c1	-3.5	10.4	458.3	i	i	4.0	x	x
CCCCCCn1c(C(C)O)nc2ccccc21 (centres undefined)	20.5*	11.3	190.7	i	i	5.0	1.2	-0.6
SMILES	Rin1 Abl inh	SKN-1 block	T cell modulator	Myeloid diff 2	Rce1 inhib	GRK2 inh	Rin1-Abl confirm	GFP quencher	others
O=S(=O)(NCc1cn2ccccc2n1)c1cccs1	-3.7	-9.9	81.7	i	i	0.0	x	x
CC(=O)Nc1ccc(NC(=O)C2CC(=O)N(Cc3ccccc3)C2)cc1 (centres undefined)	2.9	-11.7	233.6	i	i	1.0	x	x
CNc1nc(OC)nc(N(C#N)CN2C(=O)c3ccccc3S2(=O)=O)n1	18.8*	-3.3	352.8	i	i	0.0	1.5	0.1
CN(C)CCCN(C(=O)c1ccc(S(=O)(=O)N2CCOCC2)cc1)c1nc2cc3c(cc2s1)OCO3	2.9	-6.2	378.0	i	i	0.0	x	x
O=C(COC(=O)c1cc([N+](=O)[O-])ccc1N1CCOCC1)NC1CCCCC1	1.4	1.9	935.8	i	i	11.0	x	x
O=C(Nc1cccc(NC(=O)c2cccs2)c1)c1ccc([N+](=O)[O-])o1	-3.3	7.6	131.3	u	i	1.0	x	x
CCOc1ccc(NC(=O)N(O)C2(C#N)CCCCC2)cc1	1.6	6.6	x	i	x	x	x	x
CC(=O)Nc1cccc(-c2ccnc3c2CC(C)(C(=O)NCc2ccc(N(C)C)cc2)O3)c1 (centres undefined)	6.7*	10.6	x	+	x	x	5.8	-2.1	Myeloid diff=i;GFP autofluor=0.0
CN(C)C(CNC(=O)c1ccc(NC(=O)CC#N)cc1)c1ccccc1 (centres undefined)	10.1*	-9.8	204.2	x	i	0.0	6.7*	-0.2
